Results of several laboratories.
Protocols differ between the studies behind these lines.

CCC[C@@](N)(CO)CCc1ccc(OCCCCCC(C)C)cc1 — Cmax (rat; plasma; oral; 100 mg/kg): 1030 nM
Cl.Cl.O=C(CCN1CCCCC1)c1ccc(-c2ccc(C(=O)CCN3CCCCC3)cc2)cc1 — Cmax (Sprague-Dawley rat; plasma; intravenous; 5 mg/kg): 725 ng/mL
COc1ccc2c3c1O[C@H]1C[C@@H](OC(=O)c4ccccc4)C=C[C@@]31CCN(C)C2 — Cmax (rat; brain; intravenous; 5 mg/kg): 13600 ng/g
Cc1ncc(C)n2nc(/C=C/c3nc(N4CCCC4)cc(N4CCOCC4)n3)nc12 — Cmax (male Sprague-Dawley rat; plasma; oral; 0.3 mg/kg): 36 nM
[2H]C([2H])(c1cc(F)c(F)cc1F)n1c(=O)n(Cc2ncn(C)n2)c(=O)[nH]/c1=N\c1cc2cn(C)nc2cc1Cl — Cmax (male Sprague-Dawley rat; plasma; intravenous; 5 mg/kg): 25200 ng/mL
COc1ncccc1-c1cnn2ccc(N3CCN(C(=O)OC(C)C)CC3)nc12 — Cmax (rat; plasma; oral; 10 mg/kg): 3100 nM
N=c1c2c(-c3ccccc3)c(-c3ccccc3)n(Cc3ccccc3)c2ncn1[C@H]1CC[C@H](O)CC1 — Cmax (male Sprague-Dawley rat; plasma; oral; 2 mg/kg; single dose): 133 ng/mL
O=C([O-])C(=O)[O-].[NH-][C@@H]1CCCC[C@H]1[NH-].[Pt+4] (relative stereo) — Cmax (rat; plasma; intravenous; 5 mg/kg): 2450 ng/mL
COC(=O)C(NC(=O)c1cn(CCCCCF)c2ccccc12)C(C)(C)C (stereo not drawn) — Cmax (male Sprague-Dawley rat; plasma; subcutaneous; 50 µg/kg): 1.72 ng/mL
O=C(Nc1cccnn1)N1CCN([C@@H]2CCOc3cc(C(F)(F)F)ccc32)CC1 — Cmax (male Sprague-Dawley rat; plasma; oral; 3 mg/kg): 1520 nM
CCCCCCCC(=O)N[C@@H](CCCCN)C(=O)N[C@@H](CCCCN)C(=O)N[C@@H](C)C(=O)N[C@@H](CC(C)C)C(=O)N[C@@H](CCCCN)C(=O)N[C@@H](CC(C)C)C(=O)N[C@@H](C)C(=O)N[C@@H](CCCCN)C(=O)N[C@@H](CCCCN)C(=O)N1CCC[C@H]1C(=O)N[C@@H](CC(C)C)C(=O)N[C@@H](CCCCN)C(=O)N[C@@H](CC(C)C)C(=O)N[C@@H](CC(C)C)C(=O)N[C@@H](CCCCN)C(N)=O — Cmax (male Sprague-Dawley rat; blood; intravenous; 3 mg/kg; infusion): 273 ng/mL
CCCCCn1cc(C(=O)Nc2cccc3ccccc23)c2ccccc21 — Cmax (male Long-Evans rat; plasma; intraperitoneal; 3 mg/kg): 296 ng/mL
[2H]C([2H])([2H])n1cc2cc(Nc3nc(=O)n(Cc4ncn(C)n4)c(=O)n3Cc3cc(F)c(F)cc3F)c(Cl)cc2n1 — Cmax (male Sprague-Dawley rat; plasma; intravenous; 5 mg/kg): 23900 ng/mL
C#Cc1ccc2c(c1)C(c1ccccn1)=NCc1c(-c3cnco3)ncn1-2 — Cmax (rat; plasma; oral; 2 mg/kg): 395 nM
CCCCCn1nc(C(=O)Nc2cccc3ccccc23)c2ccccc21 — Cmax (male Long-Evans rat; plasma; intraperitoneal; 3 mg/kg): 213 ng/mL
